Reference: ChEMBL document CHEMBL2057153, “Bisdionin C-a rationally designed, submicromolar inhibitor of family 18 chitinases” (ACS Med Chem Lett, 2011)

Key:
Endochitinase B1 = Endochitinase B1 (Aspergillus fumigatus, UniProt Q873X9); assay: Inhibition of Aspergillus fumigatus ChitinaseB1 expressed in Escherichia coli using 4-methyumbelliferyl-beta-B-N,N'-diacetylchitobiose after 10 mins
Outline: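 Recombinant AfChiB1, expressed and purified as reported earlier, assayed with fluorogenic 4MU-GlcNAc2 substrate. IC50 obtained from triplicate measurements at each inhibitor concentration.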

[1] = Inhibition of human chitotriosidase using 4-methyumbelliferyl-beta-B-N,N'-triacetylchitotriose as substrate after 10 mins
Outline: (§1)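 Enzymes (AfChiA1; human chitotriosidase) expressed and purified as reported earlier, assayed with fluorogenic 4MU-GlcNAc3 substrate. IC50 from triplicate measurements at each inhibitor concentration.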

[2] = molecular target: Acidic mammalian chitinase (Mus musculus, UniProt Q91XA9); assay: Inhibition of AMCase in BALB/c mouse lung homogenate using 4-methyumbelliferyl-beta-B-N,N'-diacetylchitobiose after 10 mins
Outline: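 AMCase activity taken from lung homogenate of female BALB/C mice; 100 mg lung lobe tissue homogenized in HBSS. Substrate 4MU-GlcNAc2, fluorogenic 4-methylumbelliferone release. IC50 from triplicate measurements at each inhibitor concentration.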

Endochitinase A1 = molecular target: T1, Endochitinase A1 (Aspergillus fumigatus, UniProt Q873Y0); assay: Inhibition of Aspergillus fumigatus chitinaseA1 using 4-methyumbelliferyl-beta-B-N,N'-triacetylchitotriose as substrate after 10 mins; outline: as §1
T1 sequence (Q873Y0 whole entry): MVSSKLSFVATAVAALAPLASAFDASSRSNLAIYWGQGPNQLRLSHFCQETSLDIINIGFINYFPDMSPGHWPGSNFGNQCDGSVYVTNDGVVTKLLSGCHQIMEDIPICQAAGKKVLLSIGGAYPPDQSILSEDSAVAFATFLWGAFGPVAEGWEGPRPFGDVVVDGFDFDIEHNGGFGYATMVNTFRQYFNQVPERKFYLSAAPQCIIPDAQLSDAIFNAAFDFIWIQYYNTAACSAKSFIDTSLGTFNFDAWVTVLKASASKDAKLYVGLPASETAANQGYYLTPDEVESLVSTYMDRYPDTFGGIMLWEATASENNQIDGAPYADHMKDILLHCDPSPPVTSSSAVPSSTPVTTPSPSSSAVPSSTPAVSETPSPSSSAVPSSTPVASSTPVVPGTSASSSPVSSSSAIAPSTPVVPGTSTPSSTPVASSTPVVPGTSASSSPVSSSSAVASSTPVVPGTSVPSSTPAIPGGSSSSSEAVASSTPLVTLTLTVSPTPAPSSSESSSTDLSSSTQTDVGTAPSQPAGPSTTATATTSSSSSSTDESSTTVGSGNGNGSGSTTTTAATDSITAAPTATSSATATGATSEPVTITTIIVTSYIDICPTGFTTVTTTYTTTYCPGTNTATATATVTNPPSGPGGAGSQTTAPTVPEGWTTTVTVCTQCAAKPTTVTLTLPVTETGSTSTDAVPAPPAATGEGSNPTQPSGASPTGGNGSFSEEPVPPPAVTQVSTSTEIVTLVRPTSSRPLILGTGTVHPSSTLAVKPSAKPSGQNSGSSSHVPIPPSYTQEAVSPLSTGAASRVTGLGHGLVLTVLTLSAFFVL

Acidic mammalian chitinase, sequence (Q91XA9 whole entry): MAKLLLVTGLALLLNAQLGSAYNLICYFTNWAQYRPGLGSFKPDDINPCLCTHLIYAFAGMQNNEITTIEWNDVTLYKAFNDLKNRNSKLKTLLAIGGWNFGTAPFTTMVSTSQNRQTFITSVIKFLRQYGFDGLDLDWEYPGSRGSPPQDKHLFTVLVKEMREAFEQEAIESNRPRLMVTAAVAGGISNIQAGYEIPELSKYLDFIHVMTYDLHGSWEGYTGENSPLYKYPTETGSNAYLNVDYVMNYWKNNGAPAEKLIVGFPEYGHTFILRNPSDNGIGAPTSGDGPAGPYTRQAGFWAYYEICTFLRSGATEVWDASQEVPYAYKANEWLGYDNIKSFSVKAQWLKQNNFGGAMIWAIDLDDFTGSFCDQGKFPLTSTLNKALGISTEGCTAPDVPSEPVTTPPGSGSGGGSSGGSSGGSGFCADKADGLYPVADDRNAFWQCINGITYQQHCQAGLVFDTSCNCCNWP

SMILES | IC50 (Endochitinase B1) | IC50 [1] | IC50 [2] | IC50 (Endochitinase A1)
Cn1cnc2c1c(=O)n(CCn1c(=O)c3c(ncn3C)n(C)c1=O)c(=O)n2C [BISDIONIN B] | 4.8 µM | 110 µM | 90 µM | > 1 mM
Cn1cnc2c1c(=O)n(CCCn1c(=O)c3c(ncn3C)n(C)c1=O)c(=O)n2C [BISDIONIN C] | 0.2 µM | 8.3 µM | 3.4 µM | > 1 mM
Cn1cnc2c1c(=O)n(CCCCn1c(=O)c3c(ncn3C)n(C)c1=O)c(=O)n2C [BISDIONIN D] | 9 µM | 91 µM | – | > 1 mM
Cn1cnc2c1c(=O)n(CCCCCn1c(=O)c3c(ncn3C)n(C)c1=O)c(=O)n2C [BISDIONIN E] | 5.7 µM | 260 µM | – | 0.82 mM
